Assay results from ChEMBL document CHEMBL3797175, “Discovery of 6-(difluoro(6-(4-fluorophenyl)-[1,2,4]triazolo[4,3-b][1,2,4]triazin-3-yl)methyl)quinoline as a highly potent and selective c-Met inhibitor” (Eur J Med Chem, 2016).
Active and inactive are the calls of the source. No cut-off for these calls is given here.

Key:
[1] = molecular target: Insulin-like growth factor 1 receptor (Homo sapiens) (UniProt P08069); test: Inhibition of recombinant IGF1R (unknown origin) using poly (Glu, Tyr) 4:1 as substrate at 1000 nM incubated for 60 mins by ELISA relative to control
Insulin-like growth factor 1 receptor (Homo sapiens), sequence (P08069 31-736 limits assumed): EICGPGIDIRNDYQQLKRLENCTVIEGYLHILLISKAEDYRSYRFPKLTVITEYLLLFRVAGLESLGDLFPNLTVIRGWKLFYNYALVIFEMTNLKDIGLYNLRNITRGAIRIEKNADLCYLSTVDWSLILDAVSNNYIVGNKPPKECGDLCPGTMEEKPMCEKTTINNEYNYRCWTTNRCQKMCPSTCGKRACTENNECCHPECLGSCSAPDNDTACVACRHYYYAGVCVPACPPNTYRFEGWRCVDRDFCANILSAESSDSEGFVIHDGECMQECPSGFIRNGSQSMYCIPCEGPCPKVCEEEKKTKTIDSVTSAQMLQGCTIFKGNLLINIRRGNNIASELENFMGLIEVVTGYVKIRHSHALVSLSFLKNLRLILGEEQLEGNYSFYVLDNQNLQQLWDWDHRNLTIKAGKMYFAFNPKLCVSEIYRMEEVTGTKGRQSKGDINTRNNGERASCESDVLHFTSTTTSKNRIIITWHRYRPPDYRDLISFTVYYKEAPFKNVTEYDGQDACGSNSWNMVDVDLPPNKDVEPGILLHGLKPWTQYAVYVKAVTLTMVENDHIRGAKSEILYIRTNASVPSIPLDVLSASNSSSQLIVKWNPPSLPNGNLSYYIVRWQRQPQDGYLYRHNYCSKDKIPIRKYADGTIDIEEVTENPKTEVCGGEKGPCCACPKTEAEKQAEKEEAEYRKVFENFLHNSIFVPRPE
Insulin-like growth factor 1 receptor (Homo sapiens), sequence (P08069 741-1367 limits assumed): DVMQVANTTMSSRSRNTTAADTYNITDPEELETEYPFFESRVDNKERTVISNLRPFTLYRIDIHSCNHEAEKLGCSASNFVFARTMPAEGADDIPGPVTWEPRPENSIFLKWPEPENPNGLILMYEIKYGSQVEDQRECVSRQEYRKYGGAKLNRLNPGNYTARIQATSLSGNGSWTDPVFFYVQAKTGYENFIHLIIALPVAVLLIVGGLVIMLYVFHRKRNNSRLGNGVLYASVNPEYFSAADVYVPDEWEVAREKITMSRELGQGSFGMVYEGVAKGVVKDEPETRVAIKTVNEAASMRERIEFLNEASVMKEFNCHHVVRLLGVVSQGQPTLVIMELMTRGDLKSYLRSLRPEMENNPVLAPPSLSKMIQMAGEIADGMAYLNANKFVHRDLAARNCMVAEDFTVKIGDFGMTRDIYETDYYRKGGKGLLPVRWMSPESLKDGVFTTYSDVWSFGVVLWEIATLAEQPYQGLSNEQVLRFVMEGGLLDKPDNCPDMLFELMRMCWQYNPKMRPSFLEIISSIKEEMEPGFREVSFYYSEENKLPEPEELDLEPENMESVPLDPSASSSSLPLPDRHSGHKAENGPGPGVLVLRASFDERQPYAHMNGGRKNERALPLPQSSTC
Procedure, shortened: (§1)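 Recombinant tyrosine kinases assayed on wells precoated with poly(Glu,Tyr)4:1 (20 µg/mL). ATP 10 µmol/L in HEPES pH 7.4 buffer with MgCl2, MnCl2, Na3VO4 and DTT; compound in 1% DMSO, 1% DMSO as control. Reaction 60 min at 37 °C. Phosphotyrosine detected with PY99 and HRP anti-mouse, o-phenylenediamine, A490. Inhibition % relative to control; two experiments.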

AGS = test: Antiproliferative activity against human AGS cells after 72 hrs by SRB or MTT assay; type: functional, cell-based
Procedure, shortened: (§2)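 Cells seeded, exposed next day to a range of concentrations for 72 h. Growth read by sulforhodamine B or MTT. IC50 from four-parameter concentration-response fit. Each concentration tested at least in triplicate, with at least 2 experiments.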

NCI-H1299 = test: Antiproliferative activity against human NCI-H1299 cells after 72 hrs by SRB or MTT assay; type: functional, cell-based; settings: NCI-H1299, 72 h; procedure, shortened: as §2
[2] = system: Epidermal growth factor receptor (Homo sapiens), P00533 [L858R,T790M]; test: Inhibition of EGFR T790M/L858R double mutant (unknown origin) using poly (Glu, Tyr) 4:1 as substrate at 1000 nM incubated for 60 mins by ELISA relative to control; type: protein assay
Epidermal growth factor receptor (Homo sapiens), P00533 [L858R,T790M], sequence (P00533 whole entry T790M/L858R, looked up): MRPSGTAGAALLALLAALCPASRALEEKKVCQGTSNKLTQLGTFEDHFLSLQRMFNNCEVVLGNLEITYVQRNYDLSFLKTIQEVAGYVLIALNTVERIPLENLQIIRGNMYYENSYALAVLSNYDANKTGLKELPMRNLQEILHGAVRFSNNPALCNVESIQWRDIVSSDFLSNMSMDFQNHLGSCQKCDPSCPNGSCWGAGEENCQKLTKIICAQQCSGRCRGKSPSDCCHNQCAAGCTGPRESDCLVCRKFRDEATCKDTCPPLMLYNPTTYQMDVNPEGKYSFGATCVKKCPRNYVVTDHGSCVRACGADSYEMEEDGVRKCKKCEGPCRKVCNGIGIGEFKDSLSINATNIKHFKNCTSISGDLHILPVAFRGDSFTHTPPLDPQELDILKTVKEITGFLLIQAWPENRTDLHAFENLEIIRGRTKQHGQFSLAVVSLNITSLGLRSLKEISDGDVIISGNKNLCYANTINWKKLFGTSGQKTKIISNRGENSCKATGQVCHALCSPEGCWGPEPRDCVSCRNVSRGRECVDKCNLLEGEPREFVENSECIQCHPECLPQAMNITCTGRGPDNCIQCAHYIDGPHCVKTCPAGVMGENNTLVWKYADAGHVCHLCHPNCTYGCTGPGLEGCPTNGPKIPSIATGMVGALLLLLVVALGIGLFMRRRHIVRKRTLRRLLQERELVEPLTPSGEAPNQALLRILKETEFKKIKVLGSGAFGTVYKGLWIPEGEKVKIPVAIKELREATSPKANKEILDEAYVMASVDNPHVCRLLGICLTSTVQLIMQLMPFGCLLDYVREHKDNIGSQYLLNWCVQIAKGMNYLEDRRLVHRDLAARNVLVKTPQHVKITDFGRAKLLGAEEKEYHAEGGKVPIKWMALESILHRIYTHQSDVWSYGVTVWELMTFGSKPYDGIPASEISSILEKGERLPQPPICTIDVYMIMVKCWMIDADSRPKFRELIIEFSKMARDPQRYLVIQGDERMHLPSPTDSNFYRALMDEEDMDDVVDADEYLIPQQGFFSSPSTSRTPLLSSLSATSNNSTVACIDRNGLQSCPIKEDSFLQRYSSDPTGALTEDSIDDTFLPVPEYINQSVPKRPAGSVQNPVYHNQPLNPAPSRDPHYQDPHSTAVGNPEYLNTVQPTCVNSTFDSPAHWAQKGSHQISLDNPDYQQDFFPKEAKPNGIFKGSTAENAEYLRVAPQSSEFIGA
Procedure, shortened: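 Recombinant kinase, ELISA on a poly(Glu,Tyr)4:1 coat (20 μg/mL). 10 μmol/L ATP in HEPES pH 7.4 with MgCl2, MnCl2, Na3VO4 and DTT; 1% DMSO. Reaction 60 min at 37 °C. Phosphotyrosine detected with PY99 and HRP anti-mouse IgG, o-phenylenediamine substrate, A490. Inhibition % versus DMSO control; two separate experiments.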

[3] = Antiproliferative activity against human BGC823 cells after 72 hrs by SRB or MTT assay; type: functional, cell-based; settings: BGC-823, 72 h; procedure, shortened: as §2
[4] = molecular target: T1, Hepatocyte growth factor receptor (Homo sapiens, UniProt P08581); test: Inhibition of c-Met in human EBC1 cells assessed as reduction in AKT phosphorylation at Serine 473 at 10 nM after 1 hr by Western blot analysis; type: cell-based
T1 sequence (P08581 whole entry): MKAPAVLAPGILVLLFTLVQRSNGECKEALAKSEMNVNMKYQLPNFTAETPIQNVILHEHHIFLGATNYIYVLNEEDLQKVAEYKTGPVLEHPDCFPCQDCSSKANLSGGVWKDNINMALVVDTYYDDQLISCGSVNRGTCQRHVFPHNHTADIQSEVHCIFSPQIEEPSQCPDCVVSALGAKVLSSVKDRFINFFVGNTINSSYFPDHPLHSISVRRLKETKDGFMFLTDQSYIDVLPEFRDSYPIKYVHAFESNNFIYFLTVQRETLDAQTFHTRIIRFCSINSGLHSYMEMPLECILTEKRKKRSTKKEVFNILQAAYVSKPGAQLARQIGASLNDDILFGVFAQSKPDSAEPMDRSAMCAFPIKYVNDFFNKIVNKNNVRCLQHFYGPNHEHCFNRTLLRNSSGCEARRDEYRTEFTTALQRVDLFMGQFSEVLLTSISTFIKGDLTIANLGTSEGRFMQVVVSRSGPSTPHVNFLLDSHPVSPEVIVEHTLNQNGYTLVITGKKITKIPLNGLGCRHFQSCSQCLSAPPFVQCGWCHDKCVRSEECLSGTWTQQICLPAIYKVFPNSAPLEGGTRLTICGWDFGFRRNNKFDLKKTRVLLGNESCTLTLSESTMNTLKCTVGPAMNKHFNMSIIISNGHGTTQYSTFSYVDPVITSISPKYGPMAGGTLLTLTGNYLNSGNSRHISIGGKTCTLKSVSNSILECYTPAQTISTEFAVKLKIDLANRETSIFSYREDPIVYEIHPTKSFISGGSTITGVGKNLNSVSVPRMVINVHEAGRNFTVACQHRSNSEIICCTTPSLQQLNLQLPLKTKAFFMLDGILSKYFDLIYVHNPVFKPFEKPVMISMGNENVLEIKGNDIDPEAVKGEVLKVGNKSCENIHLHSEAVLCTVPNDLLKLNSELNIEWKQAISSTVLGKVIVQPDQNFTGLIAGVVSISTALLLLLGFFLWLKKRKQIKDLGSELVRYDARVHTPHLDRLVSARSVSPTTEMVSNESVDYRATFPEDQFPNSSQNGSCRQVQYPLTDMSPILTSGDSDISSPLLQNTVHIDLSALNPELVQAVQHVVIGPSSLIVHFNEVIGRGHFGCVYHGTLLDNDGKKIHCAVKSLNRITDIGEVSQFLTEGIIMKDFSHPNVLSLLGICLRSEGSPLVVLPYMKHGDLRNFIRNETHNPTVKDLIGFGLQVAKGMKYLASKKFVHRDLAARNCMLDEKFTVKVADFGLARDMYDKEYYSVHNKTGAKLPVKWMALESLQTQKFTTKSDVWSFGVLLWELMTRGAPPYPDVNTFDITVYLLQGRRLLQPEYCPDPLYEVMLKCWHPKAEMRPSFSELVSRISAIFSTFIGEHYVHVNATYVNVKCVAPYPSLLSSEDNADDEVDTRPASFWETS
Procedure, shortened: (§3)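 EBC-1 or MKN45 cells treated with compound 1 h at 37 °C without HGF, then lysed in 1× SDS sample buffer. Lysates run on 10% SDS-PAGE and transferred to nitrocellulose. Probed with antibodies to c-Met, phospho-c-Met, phospho-ERK1/2, phospho-AKT, AKT and GAPDH, then HRP secondary. ECL detection.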

[5] = molecular target: T1, Hepatocyte growth factor receptor; test: Inhibition of c-Met phosphorylation at Tyrosine 1235 in human EBC1 cells at 10 nM after 1 hr by Western blot analysis; type: cell-based; procedure, shortened: as §3
NCI-H596 = test: Antiproliferative activity against human NCI-H596 cells after 72 hrs by SRB or MTT assay; type: functional, cell-based; settings: NCI-H596, 72 h; procedure, shortened: as §2
[6] = molecular target: T1, Hepatocyte growth factor receptor; test: Inhibition of c-Met in human EBC1 cells assessed as reduction in ERK phosphorylation at Tyrosine 204 at 10 nM after 1 hr by Western blot analysis; type: cell-based; procedure, shortened: as §3
[7] = molecular target: Ephrin type-B receptor 2 (Homo sapiens) (UniProt P29323); test: Inhibition of recombinant EPHB2 (unknown origin) using poly (Glu, Tyr) 4:1 as substrate at 1000 nM incubated for 60 mins by ELISA relative to control; procedure, shortened: as §1
[8] = Selectivity ratio of IC50 for human NCI-HCC827 cells to IC50 for human EBC1 cells; type: ADME, cell-based
Procedure, shortened: (§4)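 Both IC50s in each ratio come from one proliferation assay. Cells were seeded and exposed the next day to a range of concentrations for 72 h, then read by SRB or MTT. IC50s were fitted by four-parameter concentration–response, with each concentration at least in triplicate and at least 2 experiments. BaF3/TPR-Met is murine pre-B BaF3 transfected with TPR-MET and puromycin-selected.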

[9] = Antiproliferative activity against human NCI-HCC827 cells after 72 hrs by SRB or MTT assay; type: functional, cell-based; settings: HCC827, 72 h; procedure, shortened: as §2
[10] = Selectivity ratio of IC50 for human SMMC7721 cells to IC50 for human MKN45 cells; type: ADME, cell-based; settings: smmc-7721
Procedure, shortened: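 Each cell line was seeded in 96-well plates, then exposed the next day to a range of compound concentrations for 72 h. Growth was read by SRB or MTT assay, and IC50 was fitted by a four-parameter concentration-response curve. Each concentration was run at least in triplicate, in at least 2 experiments. BaF3/TPR-Met are murine pre-B BaF3 cells transfected with TPR-MET cDNA and selected in puromycin.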

[11] = molecular target: Fibroblast growth factor receptor 1 (Homo sapiens) (UniProt P11362); test: Inhibition of recombinant FGFR1 (unknown origin) using poly (Glu, Tyr) 4:1 as substrate at 1000 nM incubated for 60 mins by ELISA relative to control; procedure, shortened: as §1
Fibroblast growth factor receptor 1 (Homo sapiens), sequence (P11362 22-822 limits assumed): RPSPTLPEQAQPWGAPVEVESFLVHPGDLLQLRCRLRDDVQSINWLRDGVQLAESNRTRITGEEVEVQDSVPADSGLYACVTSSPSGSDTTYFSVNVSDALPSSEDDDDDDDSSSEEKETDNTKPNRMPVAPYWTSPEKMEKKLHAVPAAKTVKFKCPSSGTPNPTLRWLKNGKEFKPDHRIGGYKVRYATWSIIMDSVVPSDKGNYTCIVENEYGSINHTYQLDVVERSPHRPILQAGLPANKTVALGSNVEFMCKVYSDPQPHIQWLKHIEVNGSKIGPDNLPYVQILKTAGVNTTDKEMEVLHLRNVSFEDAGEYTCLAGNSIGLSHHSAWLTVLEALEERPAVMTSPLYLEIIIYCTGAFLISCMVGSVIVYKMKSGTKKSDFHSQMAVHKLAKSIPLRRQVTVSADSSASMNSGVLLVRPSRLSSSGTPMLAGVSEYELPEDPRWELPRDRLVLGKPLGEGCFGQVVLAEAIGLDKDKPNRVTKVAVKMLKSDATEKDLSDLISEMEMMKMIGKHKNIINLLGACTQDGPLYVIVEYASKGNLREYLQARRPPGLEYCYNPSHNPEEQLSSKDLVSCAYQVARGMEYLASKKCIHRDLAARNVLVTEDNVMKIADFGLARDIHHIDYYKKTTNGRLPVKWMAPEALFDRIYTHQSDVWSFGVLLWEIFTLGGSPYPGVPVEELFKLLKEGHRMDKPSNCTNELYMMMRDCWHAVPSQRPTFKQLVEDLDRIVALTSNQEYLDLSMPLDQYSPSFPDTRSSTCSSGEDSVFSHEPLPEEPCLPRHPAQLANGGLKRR

[12] = Selectivity ratio of IC50 for human NCI-H596 cells to IC50 for human MKN45 cells; type: ADME, cell-based; settings: mkn-45; procedure, shortened: as §4

inhibition [1]: 0.4%
IC50 (AGS): > 10 µM
IC50 (NCI-H1299): > 10 µM
inhibition [2]: 28.9%
inhibition [4]: Active
inhibition [5]: Active
IC50 (NCI-H596): > 10 µM
inhibition [6]: Active
inhibition [7]: 8.5%
inhibition [11]: 12.8%
Compound: Fc1ccc(-c2cnc3nnc(C(F)(F)c4ccc5ncccc5c4)n3n2)cc1
IC50 [3]: > 10 µM
Ratio IC50 [8]: 10000
IC50 [9]: > 10 µM
Ratio IC50 [10]: 10000
Ratio IC50 [12]: 10000
